Experimental data published in ChEMBL document CHEMBL1212737, “Novel approach for comparing the abilities of quinolones to restrict the emergence of resistant mutants during quinolone exposure” (2010).
Values after ≈ are worked out from the molar mass of the structure shown. Active and inactive are the calls of the source. The calls are words filed in the database; no cut-off is given here.

How the values were obtained:
[1] = system: Escherichia coli; assay: Ratio of MBC to MIC99 in wild type Escherichia coli DM4100; format: functional
Summary of the method: (§1)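 MBC (99.9% kill after 20 h in liquid at 5 × 10^6 CFU/ml, survivors plated on drug-free agar) divided by MIC99 (99% block of colony formation, agar or broth dilution with 10^4–10^5 CFU, log-log interpolation); efflux-deficient tolC strain for line 4, wild-type DM4100 for line 5.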

[2] = system: Escherichia coli; assay: Ratio of mutant prevention concentration to MIC99 for wild type Escherichia coli DM4100; format: functional
Summary of the method: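 Population analysis: stationary-phase DM4100 from LB spread on agar plates spanning a broad drug range; colonies counted, passaged on drug-free agar, then retested at the selecting concentration to confirm resistance. MPC is the concentration blocking colony formation from 10^10 CFU, expressed relative to MIC99.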

[3] = system: Escherichia coli; assay: Antimicrobial activity against wild type Escherichia coli DM4100 assessed as bactericidal activity; format: functional
Summary of the method: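 Liquid-culture killing: E. coli at 5 × 10^6 CFU/ml exposed 20 h to a range of drug concentrations, survivors counted by dilution and plating on drug-free agar incubated overnight at 37°C; MBC taken as concentration lowering survival by 99.9%.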

[4] = system: Escherichia coli; assay: Reduction quinolone resistant mutation in wild type Escherichia coli DM4100 assessed as decrease in recovery of resistant bacterial mutant colonies at 5 times MIC by agar plate assay; format: functional, organism-based
Summary of the method: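 Same agar-plate accumulation assay at 5× MIC99 with an inoculum of 10^9 CFU. Drug added to molten LB agar, incubated at 37°C, and cumulative colonies scored at daily intervals. Repeated with inocula of 8 × 10^6 to 10^10 CFU in two replicate experiments.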

[5] = system: Escherichia coli; assay: Antimicrobial activity against wild type Escherichia coli DM4100 assessed as decrease in bacterial survival at 3 times MIC by agar plate method; format: functional, organism-based
Summary of the method: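 DM4100 (10^4 to 10^8 CFU) spread on quartered agar plates with drug at three times MIC; at various times a quarter excised, washed with LB, cells pelleted (5,000 × g, 5 min), diluted onto drug-free agar at 37°C, colonies counted at 24 and 48 h. Survival relative to untreated input, corrected for resistant mutants scored on 0.02 μg/ml ciprofloxacin agar; two replicate experiments.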

[6] = system: Escherichia coli; assay: Antimicrobial activity against wild type Escherichia coli DM4100 by agar or broth dilution method; format: functional
Summary of the method: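 K-12 strain grown in LB at 37°C; 10^4–10^5 CFU applied to agar plates or broth with a dilution series of compound; colonies counted after 2 days or turbidity scored after 1 day. MIC99 is the concentration blocking colony formation by 99%, interpolated from log-log plots.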

[7] = system: Escherichia coli; assay: Reduction quinolone resistant mutation in wild type Escherichia coli DM4100 assessed as decrease in recovery of resistant bacterial mutant colonies at 2 times MIC by agar plate assay; format: functional, organism-based
[8] = system: Escherichia coli; assay: Ratio of mutant prevention concentration to MIC99 for Escherichia coli KD1397 containing tolC::Tn10 gyrA+ mutant; format: functional
[9] = system: Escherichia coli; assay: Antimicrobial activity against Escherichia coli KD1397 containing tolC::Tn10 gyrA+ mutant assessed as bactericidal activity; format: functional
Summary of the method: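 Liquid-culture lethality: 5 × 10^6 CFU/ml aliquots exposed 20 h to a range of compound concentrations; survivors counted by dilution and plating on drug-free LB agar, overnight at 37°C. MBC taken as the concentration lowering survival by 99.9%.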

[10] = system: Escherichia coli; assay: Ratio of MBC to MIC99 in Escherichia coli KD1397 containing tolC::Tn10 gyrA+ mutant; format: functional; summary of the method: as §1
[11] = system: Escherichia coli; assay: Antimicrobial activity against Escherichia coli KD1397 containing tolC::Tn10 gyrA+ mutant by agar or broth dilution method; format: functional
Summary of the method: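 MIC by agar or broth dilution in LB, 37°C: 10^4–10^5 CFU applied to plates or broth cultures with serial compound concentrations. Colonies counted after 2 days, or turbid growth scored after 1 day. MIC99 is the minimal concentration blocking colony formation by 99%, interpolated from log-log plots.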

[12] = system: Escherichia coli; assay: Reduction quinolone resistant mutation in wild type Escherichia coli DM4100 assessed as decrease in recovery of resistant bacterial mutant colonies by agar plate assay; format: functional, organism-based
Summary of the method: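 Drug added to molten LB agar; 10^4–10^10 CFU of E. coli applied and incubated at 37°C for up to 2 weeks, with cumulative colonies counted daily. Day-1 colonies are taken as the preexisting-mutant baseline. Drug concentration is normalized to MIC99.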

SMILES | Ratio [1] | Ratio [2] | MBC [3] [µg/mL] | inhibition [4] | inhibition [5] | MIC99 [6] [µg/mL] | inhibition [7] | Ratio [8] | MBC [9] [µg/mL] | Ratio [10] | MIC99 [11] [µg/mL] | inhibition [12]
CCN1CCN(c2c(F)cc3c(=O)c(C(=O)O)cn(C4CC4)c3c2OC)CC1 | 1.9 | 7 | 0.27 (≈ 0.693 µM) | Active | Active | 0.14 (≈ 0.36 µM) | Active |  |  |  |  | 
COc1c(N2CC[C@@H](CN)C2)c(F)cc2c(=O)c(C(=O)O)cn(C3CC3)c12 |  |  |  |  |  |  |  | 8 | 0.01 (≈ 0.0266 µM) | 2.5 | 0.004 (≈ 0.0107 µM) | 
CCC1CN(c2c(F)cc3c(=O)c(C(=O)O)cn(C4CC4)c3c2OC)CCN1 (configuration not stated) | 3 | 6 | 0.33 (≈ 0.847 µM) | Active | Active | 0.11 (≈ 0.282 µM) | Active |  |  |  |  | 
CCn1cc(C(=O)O)c(=O)c2ccc(C)nc21 |  |  |  |  |  |  |  |  |  |  |  | Dose-dependent effect
CCN1CCN(c2cc3c(cc2F)c(=O)c(C(=O)O)cn3C2CC2)CC1 [ENROFLOXACIN] | 3.2 | 15 | 0.07 (≈ 0.195 µM) | Active | Active | 0.022 (≈ 0.0612 µM) | Active |  |  |  |  | 
CCC1CN(c2cc3c(cc2F)c(=O)c(C(=O)O)cn3C2CC2)CCN1 (configuration not stated) | 3.5 | 10 | 0.16 (≈ 0.445 µM) | Active | Active | 0.045 (≈ 0.125 µM) | Active |  |  |  |  | 
COc1c(N2CC[C@@H](CN)C2)c(F)cc2c(=O)n(N)c(=O)n(C3CC3)c12 |  |  |  |  |  |  |  | 3 | 1 (≈ 2.75 µM) | 2 | 0.5 (≈ 1.38 µM) | 
